Screening results (PubChem BioAssay)
Dynein cargo inh – inhibitors of GR-EGFP nuclear translocation, primary screen, dynein cargo transport inhibitor project, imaging, high-content, 3617.4 mouse cells | AID 1381, 2008 | 220,000 compounds, 0.47% hits | z-score, hits read low | test concentration mostly 20 µM; stimulated with dexamethasone, 1 µM; hits give low values;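 active = plate z-score of nuclear minus cytoplasmic receptor signal below a set negative limit, without overly bright fluorescence or cell loss, cut at about -3.5 in these data, passing the limit was not always enough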;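 also: z-score of nuclear minus cytoplasmic ring GR-EGFP intensity difference per well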
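Medium: Induction medium lacking tetracycline, stripped serum | Probe or stimulus: 1.0 µM final dexamethasone stimulus | Schedule: 48 h induction, then 1 h compound, then 30 min agonist, 37 °C | Signal: Automated 10x imaging of fixed Hoechst-stained cells | Evaluation: Per-cell GR-EGFP intensity, nucleus versus surrounding cytoplasmic ring, well-averaged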
UPR CHOP act – activators of apoptotic CHOP UPR arm, primary screen, cell-based, CHO-CHOP luciferase reporter, luminescence, uHTS; UPR activation; percent of tunicamycin response over DMSO baseline; activation, % at 10 µM; 330,000 compounds, 0.34% hits;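 active = at 10 µM dose, activation of 40% or more, normalized to positive control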;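 also: 100% = tunicamycin at 10 µg/mL and 0% = DMSO alone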
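Dosing – one dose, 10 µM in 0.5% DMSO · System – CHO-CHOP cells, stable luciferase reporter of PERK-eIF2a-CHOP signalling · Input – 500 cells/well · Control set – tunicamycin 10 µg/mL final as positive, DMSO-only wells as negative · Timing – 6 h compound treatment, 37 °C · Measure – % activation vs tunicamycin · Technique – luminescence read with Steady-Glo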
Lmaj promast – Leishmania major promastigote growth inhibition, primary screen; Leishmania major promastigotes, resazurin fluorescence viability; inhibition, % at 10 µM; AID 1063, 2008; 200,000 compounds, 9% hits; in the data active = inhibition above about 50%;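 also: promastigotes grown with compound for 44 hours at 28 °C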
CHOP inhibitor – inhibitors of CHOP promoter induction, primary screen, cell-based, unfolded protein response, luciferase reporter | CHO-K1 CHOP-promoter luciferase, tunicamycin-induced, 15-18 h | inhibition, % at 10 µM | 220,000 compounds, 3.8% hits | AID 2732, 2010;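 active = compounds that reduced the stress-induced luciferase reporter signal by more than about 70% of percent inhibition, limit read from the data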;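 also: 0% = tunicamycin plus vehicle and 100% = wells without tunicamycin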
UPR XBP1 act – activators of adaptive XBP1 UPR arm, primary screen, cell-based, CHO-XBP1 luciferase reporter, luminescence, uHTS; IRE1-XBP1 UPR activation; percent of tunicamycin response, DMSO as zero; activation, % at 20 µM; 330,000 compounds, 0.33% hits; AID 463104, 2010;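 active = versus positive control, 20 µM dose yields 30% or more activation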;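 also: 100% = tunicamycin at 10 µg/mL and 0% = DMSO only wells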
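assay system = CHO-XBP1 luciferase reporter cells | amount = 1000 cells/well | buffer or medium = F12 plus 10% FBS | compound dosing = single point, 20 µM final compound, 1% DMSO | incubation = 16-18 h cell attachment at 37 °C, then 6 h compound exposure | detection = Steady-Glo luminescence read | controls = tunicamycin 10 µg/mL and vehicle-only wells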
T cruzi repl – inhibitors of intracellular T. cruzi growth, primary screen, luminescence, NIH3T3 host cells. 300,000 compounds, 1.4% hits. AID 1885, 2009. inhibition, % (no concentration beside the values). T. cruzi beta-gal in NIH3T3, 90 h;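 active = mean inhibition across valid replicates above about 55%, limit read from the data; inconclusive = mean below that limit but half or more replicates reach it; inactive = mean below it, under half of replicates reach it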;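 also: signal also drops with host cell toxicity which is not excluded here; 0% = plate median of DMSO wells and 100% = zero luminescence signal; higher percent means less beta-gal luminescence so fewer parasites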
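Test system: β-gal T. cruzi (Tulahuen C4) inside NIH/3T3 cells / Quantity: 5,000 cells/well / Measured by: luminescence from GalScreen with 0.05% NP40, read after 60 min / Medium: DMEM plus 2% FBS / Measure: parasite load inhibition, % / Reagent: Tulahuen C4 trypomastigotes, 5000/well / Schedule: co-culture of at least 90 h after 3 h attachment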
Dynein confirm – dynein cargo transport inhibitors, GR-EGFP translocation, confirmation, imaging, high-content imaging, GR-EGFP cells | 3617.4 GR-EGFP nuclear translocation imaging, dexamethasone-induced | 1,000 compounds, 69% hits | calls only at 20 µM | shares compounds with Dynein cargo inh | AID 463116, 2010;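 active = inhibition of receptor movement into the nucleus at or above a set limit in both runs, with normal cell brightness and cell count; inconclusive = limit reached in only one run, brightness and count normal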;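 also: dexamethasone at 1 µM final in well for 30 min; nuclear minus cytoplasmic GR-EGFP mean intensity difference in channel 2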
CHOP confirm – retest of CHOP induction inhibitors, confirmation, cell-based; shares compounds with CHOP inhibitor; CHO-CHOP promoter luciferase reporter, tunicamycin-induced, luminescence; inhibition, % at 10 µM; 2,100 compounds, 45% hits; AID 504437, 2011;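 active = mean of three repeat readings of reporter signal inhibition above a set limit, cut at about 70% in these data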;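 also: 0% = tunicamycin plus vehicle and 100% = wells lacking tunicamycin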
UPR CHOP confirm – activators of apoptotic CHOP UPR arm, confirmation, cell-based, CHO-CHOP luciferase reporter, single concentration; 1,000 compounds, 64% hits; shares compounds with UPR CHOP act; activation, % at 10 µM; AID 463112, 2010; CHO-CHOP cells, CHOP-luciferase reporter luminescence; percent of tunicamycin response, DMSO as zero; in the data active = activation above about 33%;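 also: 0% = DMSO wells and 100% = tunicamycin 10 µg/mL wells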
Numbers without * were called inactive; i = inactive; ? = inconclusive; nt = not tested or not shown; + = active, no number. This excerpt belongs to a sample that is enriched for hits.

SMILES | Dynein cargo inh | UPR CHOP act | Lmaj promast | CHOP inhibitor | UPR XBP1 act | T cruzi repl | Dynein confirm | UPR CHOP confirm | others
COC(=O)c1cc(=O)n(CCc2ccc(OC)cc2)c(=Nc2ccc(F)c(Cl)c2)s1 | -4.4* | 60* | 100* | -34 | 10 | 42 | + | 40*
O=C(/C=C\c1ccccc1OC(=O)c1ccccc1F)c1cc2ccccc2o1 | -4.7* | 55* | 52* | 9 | 12 | -3 | + | 287*
Cc1cc2cc(CN(Cc3ccc4c(c3)OCO4)Cc3nnnn3C3CCCC3)c(=O)[nH]c2cc1C | -1.1 | 1 | 24 | 16 | 1 | 43 | nt | nt
Cc1nc([N+](=O)[O-])c(Br)n1CC(=O)c1ccc(Cl)cc1 | -6.5* | 58* | 99* | -64 | -6 | -15 | + | 60*
CC(C)(C)OC(=O)N1C[C@H](O)C[C@H]1C(=O)OCC(=O)c1ccc([N+](=O)[O-])cc1 | nt | -1 | nt | nt | -4 | -6 | nt | nt
COC(=O)c1cc(=O)n(Cc2ccc3c(c2)OCO3)c(=Nc2ccc(F)c(Cl)c2)s1 | -3.6* | 62* | 100* | -30 | 3 | 44 | + | 73*
Cc1ccc(C)c(C(=O)Cn2ncc(Cl)c(Cl)c2=O)c1 | -4.7* | 87* | 95* | 111* | -1 | -25 | ? | 67* | CHOP confirm=-24
S=c1[nH]nc(-c2cc(-c3ccccc3)n[nH]2)n1/N=C/C(Br)=C/c1ccccc1 | -4.3* | 109* | nt | -14 | 12 | 12 | ? | 130*
Oc1ccc(/C=N/N2CCN(C3c4ccccc4-c4ccccc43)CC2)cc1 | -0.41 | 1 | nt | 9 | -2 | 9 | nt | nt
O=C(CCl)N1N=C(c2cccs2)CC1c1ccco1 (stereo unspecified) | -4.7* | 59* | 96* | 106* | -8 | 83* | + | 34*
O=C(c1ccccc1)c1cc(Cl)ccc1N1C(=O)C=CC1=O | -4.5* | nt | -3 | 106* | nt | nt | + | nt | CHOP confirm=-10
COc1cc(/C=C2\COC/C(=C\c3ccc(O)c(OC)c3)C2=O)ccc1O | -5.7* | 140* | nt | 41 | -6 | -26 | + | 112*
CCOc1ccc(/C=C/[N+](=O)[O-])c2ccccc12 | -3.9* | 221* | 100* | 51 | -4 | -1 | i | -9
Cc1ccc(S(=O)(=O)N/N=C\c2ccc(Cl)c([N+](=O)[O-])c2)cc1 | -0.34 | 2 | 0 | 54 | -1 | -12 | nt | nt
COc1ccc(CN(C)C(=O)CCl)cc1 | -4.4* | nt | 32 | -53 | nt | nt | + | nt
O=C(OCCN1C(=O)c2cccc3c(N4CCOCC4)ccc(c23)C1=O)c1cccc(Cl)c1 | -3.8 | nt | 1 | 9 | nt | -1 | ? | nt
CCOC(=O)/C(=C/C=C1\Sc2cc(C)c(C)cc2N1CC)C(C)=O | -3.8 | nt | 9 | 94* | nt | 36 | i | nt
COC(=O)C1=C(CS(=O)(=O)c2cc(OC)ccc2OC)NC(=O)NC1c1ccc(O)c(OC)c1 (stereo unspecified) | nt | 0 | nt | nt | 0 | -16 | nt | nt
CN(Cc1ccccc1)C(=O)c1ccc(NC(=O)Cc2cccc(NC(=O)C3CCN(C(=O)C4CCCC4)CC3)c2)cc1 | nt | 1 | nt | nt | -2 | nt | nt | nt
